pIC50: −log10 of the molar value. “And” between values parts separate entries of the source, which are not always exact repeats. Equal entries are not always repeated.
Tests used:
CCRF-CEM [1] = assay: Antiviral activity against CEM cells; assay type: functional, cell-based; conditions: Homo sapiens
MT2 = assay: Antiviral activity against MT-2 cells; assay type: functional, cell-based; conditions: Homo sapiens
[2] = target: Human immunodeficiency virus type 1 protease (Human immunodeficiency virus 1, UniProt Q72874); assay: Inhibitory activity against HIV-1 protease
[3] = Maximum plasma concentration in rat upon oral administration of 40 mg/kg; assay type: ADME, organism-based; set-up: dose 40 mg/kg, route oral
How it was run: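 Fasted (16-18 h) Harlan Sprague-Dawley rats, jugular cannula implanted ≥48 h earlier, gavaged 40 mg/kg in acacia/Tween emulsion, n=2. Plasma from 0-4 h blood draws diluted 1:49 and assayed by HIV protease cleavage of FITC-labelled peptide (5 h, 37 °C, MES pH 5.5) with HPLC quantitation. Inhibitory activity read against a standard curve of parent compound; Cmax is the peak.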

CCRF-CEM [4] = assay: In vitro inhibitory activity against replication of HIV type-1 virus in CEM cells; assay type: functional, cell-based; conditions: Homo sapiens

SMILES: CC(C)(C)NC(=O)c1ccccc1C[C@@H](O)[C@H](Cc1ccccc1)NC(=O)[C@H](CSc1ccc2ccccc2n1)NS(C)(=O)=O
- pIC50 (CCRF-CEM [1]): 5.27
- pIC50 (MT2): 5.19
- pIC50 [2]: 7.22

SMILES: CC(C)(C)NC(=O)c1ccccc1C[C@@H](O)[C@H](Cc1ccccc1)NC(=O)[C@H](CSc1ccccc1)NS(C)(=O)=O
- pIC50 (CCRF-CEM [1]): 5.36
- pIC50 (MT2): 5.56
- pIC50 [2]: 7.36

SMILES: CC(C)(C)NC(=O)c1ccccc1C[C@@H](O)[C@H](Cc1ccccc1)NC(=O)[C@@H](N)CC(=O)OCc1ccccc1
- pIC50 [2]: < 6.00

SMILES: CC(=O)N[C@@H](CSc1ccccc1)C(=O)N[C@@H](Cc1ccccc1)[C@H](O)Cc1ccccc1C(=O)NC(C)(C)C
- pIC50 (CCRF-CEM [1]): 5.27
- pIC50 (MT2): 4.95
- pIC50 [2]: 6.66

SMILES: CC(C)(C)NC(=O)c1ccccc1C[C@@H](O)[C@H](Cc1ccccc1)NC(=O)[C@H](CSc1ccc2ccccc2c1)NS(C)(=O)=O
- pIC50 (CCRF-CEM [1]): 6.28
- pIC50 (MT2): 6.10
- pIC50 [2]: 8.74

SMILES: CC(C)(C)NC(=O)c1ccccc1C[C@@H](O)[C@H](Cc1ccccc1)NC(=O)[C@H](C[S+]([O-])c1cccc2ccccc12)NS(C)(=O)=O (stereo partly drawn)
- pIC50 (CCRF-CEM [1]): > 9.30
- Cmax [3]: < 250 ng/mL
- pIC50 (MT2): 8.22
- pIC50 [2]: 9.35
- pIC50 (CCRF-CEM [4]): 9.10

SMILES: CC(C)(C)NC(=O)c1ccccc1C[C@@H](O)[C@H](Cc1ccccc1)NC(=O)[C@H](C[S+]([O-])c1ccccc1)NS(C)(=O)=O (stereo partly drawn)
- pIC50 (CCRF-CEM [1]): 7.00
- pIC50 (MT2): 6.30
- pIC50 [2]: 8.72

SMILES: CCCC(=O)N[C@@H](CC(=O)OCc1ccccc1)C(=O)N[C@@H](Cc1ccccc1)[C@H](O)Cc1ccccc1C(=O)NC(C)(C)C
- pIC50 (CCRF-CEM [1]): 5.06
- pIC50 (MT2): 4.62
- pIC50 [2]: 6.49

SMILES: CC(C)(C)NC(=O)c1ccccc1C[C@@H](O)[C@H](Cc1ccccc1)NC(=O)[C@H](CS(=O)(=O)c1cccc2ccccc12)NS(C)(=O)=O
- pIC50 (CCRF-CEM [1]): > 9.30
- pIC50 (MT2): 8.06
- pIC50 [2]: 9.36
- pIC50 (CCRF-CEM [4]): 7.31

SMILES: COc1ccc(SC[C@H](NS(C)(=O)=O)C(=O)N[C@@H](Cc2ccccc2)[C@H](O)Cc2ccccc2C(=O)NC(C)(C)C)cc1
- pIC50 (CCRF-CEM [1]): 5.74
- pIC50 (MT2): 5.72
- pIC50 [2]: 7.80

SMILES: CC(C)(C)NC(=O)c1ccccc1C[C@@H](O)[C@H](Cc1ccccc1)NC(=O)[C@H](C[S+]([O-])c1ccc(F)cc1)NS(C)(=O)=O (stereo partly drawn)
- pIC50 (CCRF-CEM [1]): 6.78
- Cmax [3]: 2200 ng/mL
- pIC50 (MT2): 6.05
- pIC50 [2]: 9.42

SMILES: CC(C)(C)NC(=O)c1ccccc1C[C@@H](O)[C@H](Cc1ccccc1)NC(=O)[C@H](CSc1ccccn1)NS(C)(=O)=O
- pIC50 [2]: 6.04

SMILES: CC(C)(C)NC(=O)c1ccccc1C[C@@H](O)[C@H](Cc1ccccc1)NC(=O)[C@H](CSc1ccc(F)cc1)NS(C)(=O)=O
- pIC50 (CCRF-CEM [1]): 5.67
- pIC50 (MT2): 5.54
- pIC50 [2]: 8.36

SMILES: CC(C)(C)NC(=O)c1ccccc1C[C@@H](O)[C@H](Cc1ccccc1)NC(=O)[C@H](CS(=O)(=O)c1ccc2ccccc2n1)NS(C)(=O)=O
- pIC50 (CCRF-CEM [1]): > 9.30
- Cmax [3]: < 100 ng/mL
- pIC50 (MT2): 8.30
- pIC50 [2]: 9.52
- pIC50 (CCRF-CEM [4]): 7.92

SMILES: COc1ccc(S(=O)(=O)C[C@H](NS(C)(=O)=O)C(=O)N[C@@H](Cc2ccccc2)[C@H](O)Cc2ccccc2C(=O)NC(C)(C)C)cc1
- pIC50 (CCRF-CEM [1]): 7.27
- Cmax [3]: < 300 ng/mL
- pIC50 (MT2): 6.82
- pIC50 [2]: 8.62
- pIC50 (CCRF-CEM [4]): 6.97

SMILES: CCC(=O)N[C@@H](CC(=O)OCc1ccccc1)C(=O)N[C@@H](Cc1ccccc1)[C@H](O)Cc1ccccc1C(=O)NC(C)(C)C
- pIC50 (CCRF-CEM [1]): 5.28
- pIC50 (MT2): 5.01
- pIC50 [2]: 7.14

SMILES: CC(C)(C)NC(=O)c1ccccc1C[C@@H](O)[C@H](Cc1ccccc1)NC(=O)[C@H](CS(=O)(=O)c1ccccc1)NS(C)(=O)=O
- pIC50 (CCRF-CEM [1]): 7.14
- Cmax [3]: < 300 ng/mL
- pIC50 (MT2): 6.75
- pIC50 [2]: 8.24
- pIC50 (CCRF-CEM [4]): 7.08

SMILES: CC(=O)N[C@@H](C[S+]([O-])c1ccc2ccccc2n1)C(=O)N[C@@H](Cc1ccccc1)[C@H](O)Cc1ccccc1C(=O)NC(C)(C)C (stereo partly drawn)
- pIC50 (CCRF-CEM [1]): 7.14
- pIC50 (MT2): 6.74
- pIC50 [2]: 9.60

SMILES: CC(C)(C)NC(=O)c1ccccc1C[C@@H](O)[C@H](Cc1ccccc1)NC(=O)[C@H](C[S+]([O-])c1ccc2ccccc2c1)NS(C)(=O)=O (stereo partly drawn)
- pIC50 (CCRF-CEM [1]): > 9.30
- Cmax [3]: 330 ng/mL
- pIC50 (MT2): 8.37
- pIC50 [2]: 8.46
- pIC50 (CCRF-CEM [4]): 8.17

SMILES: CC(C)(C)NC(=O)c1ccccc1C[C@@H](O)[C@H](Cc1ccccc1)NC(=O)[C@H](CS(=O)(=O)Cc1ccccc1)NS(C)(=O)=O
- pIC50 (CCRF-CEM [1]): 6.10
- pIC50 (MT2): 6.14
- pIC50 [2]: 7.71

SMILES: CC(C)(C)NC(=O)c1ccccc1C[C@@H](O)[C@H](Cc1ccccc1)NC(=O)[C@H](CS(=O)(=O)c1ccccn1)NS(C)(=O)=O
- pIC50 [2]: 7.66

SMILES: CC(C)(C)NC(=O)c1ccccc1C[C@@H](O)[C@H](Cc1ccccc1)NC(=O)[C@H](C[S+]([O-])c1ccccn1)NS(C)(=O)=O (stereo partly drawn)
- pIC50 (CCRF-CEM [1]): 6.48
- Cmax [3]: < 200 ng/mL
- pIC50 (MT2): 6.11
- pIC50 [2]: 7.71 and 8.10
- pIC50 (CCRF-CEM [4]): 6.32

SMILES: CC(C)(C)NC(=O)c1ccccc1C[C@@H](O)[C@H](Cc1ccccc1)NC(=O)[C@H](CS(=O)(=O)c1ccc(Cl)cc1)NS(C)(=O)=O
- pIC50 (CCRF-CEM [1]): 6.86
- Cmax [3]: < 300 ng/mL
- pIC50 (MT2): 7.62
- pIC50 [2]: 9.47
- pIC50 (CCRF-CEM [4]): 7.80

SMILES: CC(C)(C)NC(=O)c1ccccc1C[C@@H](O)[C@H](Cc1ccccc1)NC(=O)[C@H](CS(=O)(=O)c1ccc(C(F)(F)F)cc1)NS(C)(=O)=O
- pIC50 (CCRF-CEM [1]): 6.69
- Cmax [3]: < 300 ng/mL
- pIC50 (MT2): 6.35
- pIC50 [2]: 8.70
- pIC50 (CCRF-CEM [4]): 6.19

SMILES: CC(=O)N[C@@H](CS(=O)(=O)c1ccc2ccccc2n1)C(=O)N[C@@H](Cc1ccccc1)[C@H](O)Cc1ccccc1C(=O)NC(C)(C)C
- pIC50 [2]: 9.55
- pIC50 (CCRF-CEM [4]): 7.23

SMILES: CC(C)(C)NC(=O)c1ccccc1C[C@@H](O)[C@H](Cc1ccccc1)NC(=O)C(CS(=O)(=O)c1ccc2ccccc2n1)NS(C)(=O)=O (stereo partly drawn)
- pIC50 (CCRF-CEM [1]): 5.69
- pIC50 (MT2): 5.52
- pIC50 [2]: 8.55
- pIC50 (CCRF-CEM [4]): 5.24

SMILES: Cn1nnnc1SC[C@H](NS(C)(=O)=O)C(=O)N[C@@H](Cc1ccccc1)[C@H](O)Cc1ccccc1C(=O)NC(C)(C)C
- pIC50 (CCRF-CEM [1]): 5.18
- pIC50 (MT2): 5.03
- pIC50 [2]: 7.76

SMILES: CC(=O)N[C@@H](CS(=O)(=O)c1ccccc1)C(=O)N[C@@H](Cc1ccccc1)[C@H](O)Cc1ccccc1C(=O)NC(C)(C)C
- pIC50 (CCRF-CEM [1]): 6.09
- pIC50 (MT2): 6.09
- pIC50 [2]: 7.70

SMILES: CC(=O)N[C@@H](CSc1ccc2ccccc2n1)C(=O)N[C@@H](Cc1ccccc1)[C@H](O)Cc1ccccc1C(=O)NC(C)(C)C
- pIC50 [2]: 7.83

SMILES: CC(=O)N[C@@H](CS(=O)(=O)c1ccc2ccccc2c1)C(=O)N[C@@H](Cc1ccccc1)[C@H](O)Cc1ccccc1C(=O)NC(C)(C)C
- pIC50 (CCRF-CEM [1]): 7.96
- Cmax [3]: < 100 ng/mL
- pIC50 (MT2): 7.51
- pIC50 [2]: 9.49

SMILES: CC(C)(C)NC(=O)c1ccccc1C[C@@H](O)[C@H](Cc1ccccc1)NC(=O)[C@H](CSc1ccc(C(F)(F)F)cc1)NS(C)(=O)=O
- pIC50 (CCRF-CEM [1]): 5.53
- pIC50 (MT2): 5.23
- pIC50 [2]: 6.77

SMILES: CC(C)(C)NC(=O)c1ccccc1C[C@@H](O)[C@H](Cc1ccccc1)NC(=O)[C@H](CS(=O)(=O)c1ccc(F)cc1)NS(C)(=O)=O
- pIC50 (CCRF-CEM [1]): 7.23
- Cmax [3]: < 300 ng/mL
- pIC50 (MT2): 6.36
- pIC50 [2]: 9.11
- pIC50 (CCRF-CEM [4]): 7.49

SMILES: Cn1nnnc1[S+]([O-])C[C@H](NS(C)(=O)=O)C(=O)N[C@@H](Cc1ccccc1)[C@H](O)Cc1ccccc1C(=O)NC(C)(C)C (stereo partly drawn)
- Cmax [3]: 490 ng/mL
- pIC50 [2]: 8.68
- pIC50 (CCRF-CEM [4]): 5.30

SMILES: CC(C)(C)NC(=O)c1ccccc1C[C@@H](O)[C@H](Cc1ccccc1)NC(=O)[C@H](CSc1cccc2ccccc12)NS(C)(=O)=O
- pIC50 (CCRF-CEM [1]): 6.57
- pIC50 (MT2): 6.12
- pIC50 [2]: 8.92
- pIC50 (CCRF-CEM [4]): 6.49

SMILES: CC(C)(C)NC(=O)c1ccccc1C[C@@H](O)[C@H](Cc1ccccc1)NC(=O)[C@H](C[S+]([O-])c1ccc(C(F)(F)F)cc1)NS(C)(=O)=O (stereo partly drawn)
- pIC50 (CCRF-CEM [1]): 7.28
- Cmax [3]: < 200 ng/mL
- pIC50 (MT2): 6.94
- pIC50 [2]: 8.64

SMILES: CC(C)(C)NC(=O)c1ccccc1C[C@@H](O)[C@H](Cc1ccccc1)NC(=O)[C@H](CSCc1ccccc1)NS(C)(=O)=O
- pIC50 (CCRF-CEM [1]): 5.78
- pIC50 (MT2): 6.03
- pIC50 [2]: 7.83
